Experimental data pooled from the literature.
Lines come from different studies, so protocols differ. pEC50, pIC50: −log10 of the molar value.

O=C1O[C@H]([C@@H](O)CO)C(O)=C1O — pIC50 (ABTS scavenging, absorbance; 30 min): 4.95
O=C(NC(=S)Nc1cccc(O)c1)c1ccco1 — pIC50 (Leishmania donovani; parasite growth, resazurin; promastigote): 6.32
COc1cccc2c1C(=O)c1c(O)c3c(c(O)c1C2=O)C[C@@](O)(C(=O)CO)C[C@@H]3O[C@H]1C[C@H](N)[C@H](O)[C@H](C)O1 — viability (A549; cell growth or viability, MTT; 25 µg/mL, 48 h, serum-free): 38.2%
C=CCNC(=S)NNC(=O)COc1ccc2c(C)c(CC)c(=O)oc2c1C — viability (PC-3; cell growth or viability, MTT; 31.25 µg/mL): 99.9%
O=C(NC(=S)Nc1ccccc1O)c1ccco1 — pIC50 (Leishmania donovani; parasite growth, resazurin; promastigote): 5.61
Cc1c(C)c2c(c(C)c1O)CCC(C)(C(=O)O)O2 (stereo not shown) — pIC50 (ABTS scavenging): 3.80
Cc1cccc(/C=C/C(=O)Nc2cccc(-c3ccnc(N4CCC(CO)CC4)c3)c2)c1 — inhibition (A549; cell growth or viability, MTT; 5 µM): 52.9%
C=CC(=O)NC1CCN(c2ncc3ncnc(Nc4ccc(Oc5ccc6c(c5)ncn6C)c(C)c4)c3n2)CC1 — pEC50 (NCI-H2170; cell growth or viability): 7.42
CCCOc1ccc2c(C)c(CC)c(=O)oc2c1C — viability (PC-3; cell growth or viability, MTT; 250 µg/mL): 26.3%
CCCCCCCCCCCCCCCCOP(=O)([O-])OCC[N+](C)(C)C — pIC50 (Leishmania donovani; parasite growth, resazurin; promastigote): 5.71
O=C1O[C@H]([C@@H](O)CO)C(O)=C1O — pIC50 (ABTS scavenging): 3.46
O=C(NC(=S)Nc1ccccn1)c1ccco1 — pIC50 (Leishmania donovani; parasite growth, resazurin; promastigote): 5.64
Cc1c(Cc2ccccc2)c(=O)oc2c(C)c(OCC(=O)NN=Cc3ccc(Cl)cc3)ccc12 — viability (PC-3; cell growth or viability, MTT; 250 µg/mL): 29%
O=C(C=Cc1ccccc1)Nc1cccc(-c2ccnc(N3CCC(O)CC3)c2)c1 — inhibition (A549; cell growth or viability, MTT; 5 µM): 54.8%
Cc1c(Cc2ccccc2)c(=O)oc2c(C)c(OCC(=O)NN=Cc3ccco3)ccc12 — viability (PC-3; cell growth or viability, MTT; 250 µg/mL): 11.1%
O=C(NC(=S)Nc1ccccn1)c1cccs1 — pIC50 (Leishmania donovani; parasite growth, resazurin; promastigote): 5.90
